Series [1] is described as follows: Drug level in Wistar rat plasma at 1 mg/kg, po after 0.5 hr. It is filed as ADME, organism-based. Also noted: dose 1 mg/kg, route oral. Particulars: read-out: Drug uptake. The method in brief:
(§1)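 Male Wistar rats, 8 weeks old, fasted overnight; single oral dose 1 mg/kg as aqueous solution. Jugular vein blood (200 µL) at 0.5, 1, 2, 6 h; plasma deproteinized with acetonitrile, supernatant analysed by LC–MS/MS (C18 column, ammonium acetate/acetonitrile eluent, ESI).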

Series [2] in a line: Drug level in Wistar rat plasma at 1 mg/kg, po after 6 hrs. It is filed as ADME, organism-based. Set-up: dose 1 mg/kg, route oral. Particulars: read-out: Drug uptake. The method in brief: as §1
Series [3] concerns Rattus norvegicus. Description: Inhibition of DPP4 activity in Zucker fatty rat plasma at 0.3 mg/kg, po upto 120 mins by OGTT. It is filed as functional, organism-based. Set-up: dose 0.3 mg/kg. The method in brief: (§2)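 Male Zucker fatty rats (lean controls), 10 weeks, fasted overnight, n = 6. Compound in distilled water given orally (0.1 or 0.3 mg/kg) 30 min before oral glucose 2 g/kg. Orbital sinus blood under ether anesthesia at set times; plasma glucose, insulin and DPP-IV activity measured. Mean ± SE; Dunnett's or Student's t-test vs vehicle.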

Series [4] concerns Rattus norvegicus. The experiment in a line: Inhibition of DPP4 activity in Zucker fatty rat plasma at 0.1 mg/kg, po after 15 mins by OGTT. It is filed as functional, organism-based. Also noted: dose 0.1 mg/kg. Put shortly: as §2
In series [5] the test system is Rattus norvegicus. The experiment in a line: Reduction of hyperglycemia in Zucker fatty rat at 0.1 mg/kg, po after 30 mins by OGTT. It is filed as functional, organism-based. Also noted: dose 0.1 mg/kg. The method in brief: as §2
The subject of series [6] is Rattus norvegicus. The experiment in a line: Increase in insulin secretion in Zucker fatty rat plasma at 0.1 mg/kg, po after 30 mins by OGTT. It is filed as functional, organism-based. Also noted: dose 0.1 mg/kg. Put shortly: as §2
Series [7] concerns Rattus norvegicus. Description: Reduction of hyperglycemia in Zucker fatty rat at 0.3 mg/kg, po by after 30 mins OGTT. It is filed as functional, organism-based. Also noted: dose 0.3 mg/kg. Put shortly:
as §2

For series [8], the system named is Rattus norvegicus. Description: Inhibition of DPP4 activity in Zucker fatty rat plasma at 0.3 mg/kg, po after 15 mins by OGTT. It is filed as functional, organism-based. Set-up: dose 0.3 mg/kg. Put shortly:
as §2

The test system of series [9] is Rattus norvegicus. The experiment in a line: Increase in insulin secretion in Zucker fatty rat plasma at 0.3 mg/kg, po after 30 mins by OGTT. It is filed as functional, organism-based. Set-up: dose 0.3 mg/kg. The method in brief:
as §2

Series [10] is described as follows: Chemical stability in aqueous buffer solution at pH 6.8 after 6 hrs. It is filed as physicochemical. Particulars: read-out: Stability. Put shortly:
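Residual amount determined by reverse-phase HPLC (UV 210 nm, acetonitrile–H2O buffer elution at 1.0 mL/min) after 6 h incubation at 37 °C in pH 6.8 aqueous buffer; dihydrochloride salt used for one reference compound.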

The subject of series [11] is Rattus norvegicus. The experiment in a line: Inhibition of DPP4 activity in Zucker fatty rat plasma at 0.1 mg/kg, po upto 120 mins by OGTT. Also noted: dose 0.1 mg/kg. It is filed as functional, organism-based. Put shortly: as §2
Series [12] can be described thus: Drug level in Wistar rat plasma at 1 mg/kg, po after 1 hr. Particulars: read-out: Drug uptake. It is filed as ADME, organism-based. Set-up: dose 1 mg/kg, route oral. Put shortly: as §1
Series [13] in a line: Drug level in Wistar rat plasma at 1 mg/kg, po after 2 hrs. It is filed as ADME, organism-based. Set-up: dose 1 mg/kg, route oral. Particulars: read-out: Drug uptake. The method in brief: as §1
The target of the next series is Dipeptidyl peptidase 4 (Homo sapiens, UniProt P27487). It is filed as cell-free, Plasma.
Chain of Dipeptidyl peptidase 4 (P27487 whole entry): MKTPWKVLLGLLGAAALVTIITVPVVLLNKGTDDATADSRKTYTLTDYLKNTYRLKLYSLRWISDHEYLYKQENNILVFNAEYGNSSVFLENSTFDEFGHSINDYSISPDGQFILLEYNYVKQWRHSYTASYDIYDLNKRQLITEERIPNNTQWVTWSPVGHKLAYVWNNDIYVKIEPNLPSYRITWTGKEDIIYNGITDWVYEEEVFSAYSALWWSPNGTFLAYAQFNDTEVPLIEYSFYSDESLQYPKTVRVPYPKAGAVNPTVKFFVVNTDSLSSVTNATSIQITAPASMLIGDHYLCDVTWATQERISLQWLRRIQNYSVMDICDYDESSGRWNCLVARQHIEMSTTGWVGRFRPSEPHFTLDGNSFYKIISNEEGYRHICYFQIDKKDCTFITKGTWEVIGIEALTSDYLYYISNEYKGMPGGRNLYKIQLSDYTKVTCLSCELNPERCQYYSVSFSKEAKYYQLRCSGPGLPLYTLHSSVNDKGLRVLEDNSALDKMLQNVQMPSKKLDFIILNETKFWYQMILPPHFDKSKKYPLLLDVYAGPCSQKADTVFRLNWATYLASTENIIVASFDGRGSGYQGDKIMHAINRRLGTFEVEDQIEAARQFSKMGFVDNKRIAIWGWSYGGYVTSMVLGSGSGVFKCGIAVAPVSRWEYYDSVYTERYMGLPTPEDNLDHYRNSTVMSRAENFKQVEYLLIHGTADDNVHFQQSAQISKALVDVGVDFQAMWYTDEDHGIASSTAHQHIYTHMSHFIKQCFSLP

Calls of active or inactive are those of the source. No cut-off for these calls is given here.

As usually defined, the IC50 is the concentration at which inhibition is half-maximal.

Consider `CC(C)(CO)NCC(=O)N1C[C@@H](F)C[C@H]1C#N`, for which the concentration at 0.5 h in series [1] turned out to be 355 ng/mL. The concentration at 6 h in series [2] turned out to be 31 ng/mL. The outcome in the series on Rattus norvegicus [3], with Rattus norvegicus [4], in the series with Rattus norvegicus [5], with Rattus norvegicus [6], in the series on Rattus norvegicus [7] and in the series on Rattus norvegicus [8] was Active. The outcome in the series with Rattus norvegicus [9] and with Rattus norvegicus [11] was Active. For the same compound, the remaining at 6 h in series [10] is 96%. Also, in series [12], the concentration at 1 h turned out to be 274 ng/mL. Moreover, the concentration at 2 h in series [13] amounted to 168 ng/mL.
At Dipeptidyl peptidase 4, `CC(C)CNCC(C)(C)NCC(=O)N1C[C@@H](F)C[C@H]1C#N` had an IC50 above 316 nM.
Take `CC[C@H](C)[C@@H](N)C(=O)N1C[C@@H](F)C[C@H]1C#N`: the concentration at 0.5 h in [1] was found to be 195 ng/mL. For the same compound, the concentration at 6 h in [2] was found to be 1 ng/mL. Besides, the remaining at 6 h in series [10] turned out to be 70%. Also, the concentration at 1 h in series [12] came out at 24 ng/mL. In addition, in [13], the concentration at 2 h stood at 5 ng/mL.
Take `N#Cc1ccc(NCCNCC(=O)N2C[C@@H](F)C[C@H]2C#N)nc1`: the remaining at 6 h in series [10] was 86%.
On to `C#CC(CC)(CC)NCC(=O)N1C[C@@H](F)C[C@H]1C#N`, for which the concentration for half-maximal inhibition (IC50) against Dipeptidyl peptidase 4 is above 316 nM.
Turning to `N#Cc1ccc(NCCNCC(=O)N2C[C@@H](F)C[C@H]2C#N)nc1.O=C(O)/C=C\C(=O)O`, in [1], the concentration at 0.5 h is 157 ng/mL. For the same compound, the concentration at 6 h in series [2] amounted to 6 ng/mL. For the same compound, the concentration at 1 h in series [12] stood at 62 ng/mL. For the same compound, the concentration at 2 h in series [13] came out at 8 ng/mL.

(Values after ChEMBL document CHEMBL1157135, “Synthesis and structure-activity relationships of potent 4-fluoro-2-cyanopyrrolidine dipeptidyl peptidase IV inhibitors” (Bioorg Med Chem, 2008).)
